Experimental data taken from article PMC6955635 (Drug Design, Development and Therapy, 2020).

How the values were obtained:
[1] = system: healthy males; assay: Adverse events, single-dose administration study; type: in vivo, human; details: single 12-h iv infusion, n = 6, number of subjects (%)
In short: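 Randomized, double-blind, dose-escalation study in healthy Japanese men: 8 per group, 1:3 placebo (D-mannitol) versus test compound at 3, 9 or 15 ng/kg/min. Single continuous IV infusion over 12 h (±30 min), hospitalized from the day before to the day after. Each escalation followed safety review of the next-day results. AEs were monitored throughout, plus vital signs, labs, physical exams and 12-lead ECG at set times. Monitor ECG ran to 24 h post-dose.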

[2] = system: healthy males; assay: Adverse events, multiple-dose administration study; type: in vivo, human
[3] = Pharmacokinetics, plasma AM, single-dose administration study; type: in vivo, human; details: for AUC(0-t) / Cmax / Tmax / half-life: male, human, plasma, iv
[4] = Pharmacokinetics, plasma AM, multiple-dose administration study; type: in vivo, human; details: for half-life: T1/2 (terminal plasma elimination half-life), Phoenix WinNonlin; for half-life / Tmax: multiple administration, 8-h iv infusion 15 ng/kg/min per day for 7 days, mean ± SD; for Tmax: Tmax (time to maximum measured plasma concentration)
[5] = system: healthy males; assay: Clinical laboratory tests; type: in vivo, human; details: all AM doses, single- and multiple-dose studies
[6] = system: normotensive and hypertensive patients; details: 30 ng/kg/min, after 90 min of intravenous infusion; cited from earlier work
[7] = male, human, plasma, iv, 15 ng/kg/min, Day 1
[8] = male, human, plasma, iv, 15 ng/kg/min, Day 7

CC[C@H](C)[C@H](NC(=O)[C@H](CCC(N)=O)NC(=O)[C@H](Cc1c[nH]cn1)NC(=O)[C@H](C)NC(=O)[C@H](CC(C)C)NC(=O)[C@H](CCCCN)NC(=O)[C@H](CCC(N)=O)NC(=O)[C@@H](NC(=O)[C@@H](NC(=O)[C@@H]1CSSC[C@H](NC(=O)CNC(=O)[C@H](Cc2ccccc2)NC(=O)[C@H](CO)NC(=O)[C@H](CCCNC(=N)N)NC(=O)[C@H](CC(C)C)NC(=O)CNC(=O)[C@H](CCC(N)=O)NC(=O)[C@H](Cc2ccccc2)NC(=O)[C@H](CC(N)=O)NC(=O)[C@H](CC(N)=O)NC(=O)[C@H](CCSC)NC(=O)[C@H](CO)NC(=O)[C@H](CCC(N)=O)NC(=O)[C@H](CCCNC(=N)N)NC(=O)[C@@H](N)Cc2ccc(O)cc2)C(=O)N[C@@H](CCCNC(=N)N)C(=O)N[C@@H](Cc2ccccc2)C(=O)NCC(=O)N[C@@H]([C@@H](C)O)C(=O)N1)[C@@H](C)O)C(C)C)C(=O)N[C@@H](Cc1ccc(O)cc1)C(=O)N[C@@H](CCC(N)=O)C(=O)N[C@@H](Cc1ccccc1)C(=O)N[C@H](C(=O)N[C@@H](CC(=O)O)C(=O)N[C@@H](CCCCN)C(=O)N[C@@H](CC(=O)O)C(=O)N[C@@H](CCCCN)C(=O)N[C@@H](CC(=O)O)C(=O)N[C@@H](CC(N)=O)C(=O)N[C@H](C(=O)N[C@@H](C)C(=O)N1CCC[C@H]1C(=O)N[C@@H](CCCNC(=N)N)C(=O)N[C@@H](CO)C(=O)N[C@@H](CCCCN)C(=O)N[C@H](C(=O)N[C@@H](CO)C(=O)N1CCC[C@H]1C(=O)N[C@@H](CCC(N)=O)C(=O)NCC(=O)N[C@@H](Cc1ccc(O)cc1)C(N)=O)[C@@H](C)CC)C(C)C)[C@@H](C)O [Adrenomedullin]
Any adverse event ([1]; high dose 15 ng/kg/min): 2(33.3%) | Deaths ([1]; high dose 15 ng/kg/min): 0 | Diarrhea (gastrointestinal disorders) ([1]; high dose 15 ng/kg/min): 0 | Headache (nervous system disorders) ([1]; high dose 15 ng/kg/min): 1(16.7%) | Palpitations (cardiac disorders) ([1]; high dose 15 ng/kg/min): 0 | Serious adverse events ([1]; high dose 15 ng/kg/min): 0 | Severe adverse events ([1]; high dose 15 ng/kg/min): 0 | Treatment-related adverse events ([1]; high dose 15 ng/kg/min): 2(33.3%) | Wenckebach type atrioventricular block (cardiac disorders) ([1]; high dose 15 ng/kg/min): 1(16.7%) | Any adverse event ([1]; low dose 3 ng/kg/min): 0 | Deaths ([1]; low dose 3 ng/kg/min): 0 | Diarrhea (gastrointestinal disorders) ([1]; low dose 3 ng/kg/min): 0 | Headache (nervous system disorders) ([1]; low dose 3 ng/kg/min): 0 | Palpitations (cardiac disorders) ([1]; low dose 3 ng/kg/min): 0 | Serious adverse events ([1]; low dose 3 ng/kg/min): 0 | Severe adverse events ([1]; low dose 3 ng/kg/min): 0 | Treatment-related adverse events ([1]; low dose 3 ng/kg/min): 0 | Wenckebach type atrioventricular block (cardiac disorders) ([1]; low dose 3 ng/kg/min): 0 | Any adverse event ([1]; medium dose 9 ng/kg/min): 3(50.0%) | Deaths ([1]; medium dose 9 ng/kg/min): 0 | Diarrhea (gastrointestinal disorders) ([1]; medium dose 9 ng/kg/min): 0 | Headache (nervous system disorders) ([1]; medium dose 9 ng/kg/min): 1(16.7%) | Palpitations (cardiac disorders) ([1]; medium dose 9 ng/kg/min): 0 | Serious adverse events ([1]; medium dose 9 ng/kg/min): 0 | Severe adverse events ([1]; medium dose 9 ng/kg/min): 0 | Treatment-related adverse events ([1]; medium dose 9 ng/kg/min): 3(50.0%) | Wenckebach type atrioventricular block (cardiac disorders) ([1]; medium dose 9 ng/kg/min): 2(33.3%) | ECG abnormalities, including monitor ECG ([2]; 15 ng/kg/min 8 h per day for 7 days): not reported | Withdrawal from the study due to headache ([2]; AM 15 ng/kg/min group, n = 6): one withdrawal | Increase of Cmax compared to the basal concentration of AM ([3]; high-dose AM group (15 ng/kg/min), single 12-h iv infusion): sevenfold | AUC(0-t) ([3]; 3 ng/kg/min): 0.163 ± 0.0212 ng·h/mL | Cmax ([3]; 3 ng/kg/min): 0.01 ± 0.0011 ng/mL | Tmax ([3]; 3 ng/kg/min): 9.3 ± 4.7 h | half-life ([3]; 3 ng/kg/min): 1.04 ± 0.92 h | AUC(0-t) ([3]; 9 ng/kg/min): 0.295 ± 0.0521 ng·h/mL | Cmax ([3]; 9 ng/kg/min): 0.0255 ± 0.0037 ng/mL | Tmax ([3]; 9 ng/kg/min): 10.7 ± 1.6 h | half-life ([3]; 9 ng/kg/min): 0.3 ± 0.2 h | AUC(0-t) ([3]; 15 ng/kg/min): 0.532 ± 0.0915 ng·h/mL | Cmax ([3]; 15 ng/kg/min): 0.0504 ± 0.0093 ng/mL | Tmax ([3]; 15 ng/kg/min): 10 ± 2.2 h | half-life ([3]; 15 ng/kg/min): 0.23 ± 0.15 h | Accumulation of plasma AM ([4]; after the end of the 7-day AM administration, 15 ng/kg/min 8 h per day): accumulation was not observed | Cmax ([4]; male, human, plasma, iv, 15 ng/kg/min): 0.0479 ± 0.0109 ng/mL | half-life [4, 7]: 0.45 ± 0.66 h | half-life [4, 8]: 0.17 ± 0.07 h | Tmax [4, 7]: 7.2 ± 1.1 h | Tmax [4, 8]: 6.8 ± 1.1 h | Changes in clinical laboratory test values [5]: no changes due to the direct effect of AM | Effect on BP [6]: clear decrease in BP
